Calls of active or inactive are those of the source. The calls are words filed in the database; no cut-off is given here.
Experiments:
[1] = molecular target: C-X-C chemokine receptor type 4 (Homo sapiens, UniProt P61073); assay: Antagonist activity at human CXCR4 expressed in CHOK1 cells assessed as inhibition of SDF1a-induced cAMP accumulation at 10 uM preincubated for 30 mins followed agonist addition measured after 30 to 60 mins; assay type: functional, cell-based
Method in brief: (§1)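 GPCR cAMP assay with a single test concentration of 10 μM; result expressed as percentage inhibition for each chemokine receptor.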

[2] = system: Rattus norvegicus; assay: Cardiotoxicity in Sprague-Dawley rat assessed as effect on heart color at 50 mg/kg/day, sc administered for 14 days relative to control; assay type: toxicity, organism-based; settings: in vivo, 336 h
Method in brief: (§2)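 Non-GLP 14-day repeated-dose study in SD rats given 50 mg/kg/day SC. Major organs (liver, kidney, lung, heart) compared with vehicle for size, weight and colour. Blood analysed for hematological and biochemical parameters.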

[3] = system: Rattus norvegicus; assay: Cardiotoxicity in Sprague-Dawley rat assessed as effect on heart size at 50 mg/kg/day, sc administered for 14 days relative to control; assay type: toxicity, organism-based; settings: in vivo, 336 h; method in brief: as §2
[4] = system: Mus musculus; assay: In vivo antagonist activity at CXCR4 in C57BL/6 mouse assessed as induction of monocytes molization at 35 mg/kg, sc measured after 2 hrs relative to AMD3100; assay type: functional; design: scale not given: the % may be the effect or the level left
Method in brief: (§3)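 C57BL/6 mice given a single SC injection at 6 or 35 mg/kg. Blood collected 2 h after dosing and analysed for total white blood cells, neutrophils, lymphocytes and monocytes.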

[5] = system: Mus musculus; assay: Induction of hematopoietic stem cell mobilization in C57BL/6 mouse assessed as increase in CFU-GM colonies from PBMC at 35 mg/kg, sc administered on day 5 post 100 ug/kg/day G-CSF addition for 4 days measured after 2 hrs post compound dose by colony forming assay relative to AMD3100; assay type: functional
Method in brief: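 Male C57BL/6 mice given G-CSF 100 µg/kg SC daily for 4 days. On day 5, G-CSF was co-injected SC with compound. Heparinized blood taken 2 h later; PBMCs isolated and cultured in methylcellulose medium for 10–14 days. CFU-GM colonies (aggregates of ≥50 cells) counted under an inverted microscope. Mean ± SEM, 8–12 mice per group, t test.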

[6] = Half life in C57BL/6 mouse at 6 mg/kg, sc measured up to 4 hrs post dose by LC-MS/MS analysis; assay type: ADME, organism-based; settings: in vivo
Method in brief: (§4)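 Male C57BL/6 mice (23.4–25.4 g), quarantined one week, non-fasted, n = 3; single SC dose of 6 mg/kg in 100% saline. Blood taken by cardiac puncture at 0, 0.03, 0.08, 0.25, 1, 1.5, 2 and 4 h and stored at -80 °C. Plasma analysed by LC–MS/MS; parameters from non-compartmental analysis; mean ± SD.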

[7] = system: Mus musculus; assay: In vivo antagonist activity at CXCR4 in C57BL/6 mouse assessed as induction of lymphocytes molization at 35 mg/kg, sc measured after 2 hrs relative to AMD3100; assay type: functional; design: scale not given: the % may be the effect or the level left; method in brief: as §3
[8] = molecular target: Voltage-gated inwardly rectifying potassium channel KCNH2 (Homo sapiens, UniProt Q12809); assay: Inhibition of human ERG expressed in CHO cells up to 100 uM by automated patch-clamp assay; assay type: cell-based
Sequence of Voltage-gated inwardly rectifying potassium channel KCNH2 (Q12809 whole entry): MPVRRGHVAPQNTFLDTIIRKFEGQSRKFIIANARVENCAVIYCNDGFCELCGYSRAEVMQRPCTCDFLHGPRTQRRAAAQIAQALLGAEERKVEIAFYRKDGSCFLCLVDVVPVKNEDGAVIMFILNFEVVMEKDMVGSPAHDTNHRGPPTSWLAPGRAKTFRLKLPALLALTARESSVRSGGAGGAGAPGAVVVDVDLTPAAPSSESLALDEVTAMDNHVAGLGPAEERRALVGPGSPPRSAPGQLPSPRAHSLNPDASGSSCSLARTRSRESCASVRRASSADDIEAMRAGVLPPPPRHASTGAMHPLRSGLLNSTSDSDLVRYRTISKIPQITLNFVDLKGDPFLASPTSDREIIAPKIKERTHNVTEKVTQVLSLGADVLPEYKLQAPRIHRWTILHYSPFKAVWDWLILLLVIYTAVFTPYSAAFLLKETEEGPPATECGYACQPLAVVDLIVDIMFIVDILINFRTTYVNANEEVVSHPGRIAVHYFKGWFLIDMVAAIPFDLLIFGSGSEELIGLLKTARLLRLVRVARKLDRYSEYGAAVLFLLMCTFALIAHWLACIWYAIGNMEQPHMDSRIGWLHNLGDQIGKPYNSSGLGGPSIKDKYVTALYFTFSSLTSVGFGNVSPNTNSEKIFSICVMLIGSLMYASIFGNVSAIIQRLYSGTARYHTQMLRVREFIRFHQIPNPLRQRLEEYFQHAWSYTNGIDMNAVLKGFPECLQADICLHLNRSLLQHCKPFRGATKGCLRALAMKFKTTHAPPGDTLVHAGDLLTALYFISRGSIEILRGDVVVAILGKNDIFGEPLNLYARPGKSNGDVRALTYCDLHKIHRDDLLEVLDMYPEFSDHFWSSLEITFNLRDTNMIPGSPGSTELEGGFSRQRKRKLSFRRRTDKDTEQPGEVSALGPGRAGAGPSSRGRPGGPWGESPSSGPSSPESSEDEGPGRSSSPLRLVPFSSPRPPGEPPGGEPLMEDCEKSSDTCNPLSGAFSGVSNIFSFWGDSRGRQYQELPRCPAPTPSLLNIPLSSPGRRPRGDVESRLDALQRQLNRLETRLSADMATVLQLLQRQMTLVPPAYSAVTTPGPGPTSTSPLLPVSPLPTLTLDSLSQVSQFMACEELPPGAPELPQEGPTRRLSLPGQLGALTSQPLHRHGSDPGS
Method in brief: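 hERG liability examined by patch-clamp at concentrations up to 100 μM.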

[9] = system: Rattus norvegicus; assay: Toxicity in Sprague-Dawley rat assessed as effect on biochemistry parameters at 50 mg/kg/day, sc administered for 14 days relative to control; assay type: organism-based; settings: in vivo, 336 h; method in brief: as §2
[10] = molecular target: C-X-C chemokine receptor type 2 (Homo sapiens) (UniProt P25025); assay: Antagonist activity at human CXCR2 expressed in CHOK1 cells assessed as inhibition of interleukin-8-induced cAMP accumulation at 10 uM preincubated for 30 mins followed agonist addition measured after 30 to 60 mins; assay type: functional, cell-based; method in brief: as §1
Sequence of C-X-C chemokine receptor type 2 (Homo sapiens) (P25025 whole entry): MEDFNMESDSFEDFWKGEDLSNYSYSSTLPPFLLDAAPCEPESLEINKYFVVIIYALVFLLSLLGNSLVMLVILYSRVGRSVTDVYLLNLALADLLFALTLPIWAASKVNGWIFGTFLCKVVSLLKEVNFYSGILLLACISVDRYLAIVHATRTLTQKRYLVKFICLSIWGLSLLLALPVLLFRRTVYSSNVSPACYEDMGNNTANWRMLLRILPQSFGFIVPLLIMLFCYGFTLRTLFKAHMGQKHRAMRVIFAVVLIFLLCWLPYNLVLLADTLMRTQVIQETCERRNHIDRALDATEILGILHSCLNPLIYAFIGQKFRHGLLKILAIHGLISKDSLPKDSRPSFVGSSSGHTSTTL

[11] = molecular target: C-C chemokine receptor type 10 (Homo sapiens) (UniProt P46092); assay: Antagonist activity at human CCR10 expressed in CHOK1 cells assessed as inhibition of CCL27-induced cAMP accumulation at 10 uM preincubated for 30 mins followed agonist addition measured after 30 to 60 mins; assay type: functional, cell-based; method in brief: as §1
Sequence of C-C chemokine receptor type 10 (Homo sapiens) (P46092 whole entry): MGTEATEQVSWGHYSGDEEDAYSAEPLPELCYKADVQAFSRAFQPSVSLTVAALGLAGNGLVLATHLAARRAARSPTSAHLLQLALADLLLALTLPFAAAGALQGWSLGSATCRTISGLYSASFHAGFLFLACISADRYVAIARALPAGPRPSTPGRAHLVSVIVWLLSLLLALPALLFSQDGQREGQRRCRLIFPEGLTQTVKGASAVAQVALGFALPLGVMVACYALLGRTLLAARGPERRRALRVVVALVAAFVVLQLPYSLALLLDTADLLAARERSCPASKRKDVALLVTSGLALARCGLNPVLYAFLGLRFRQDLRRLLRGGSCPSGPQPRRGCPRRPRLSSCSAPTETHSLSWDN

[12] = molecular target: Chemokine XC receptor 1 (Homo sapiens) (UniProt P46094); assay: Antagonist activity at human XCR1 expressed in CHOK1 cells assessed as inhibition of lymphotactin-induced cAMP accumulation at 10 uM preincubated for 30 mins followed agonist addition measured after 30 to 60 mins; assay type: functional, cell-based; method in brief: as §1
Sequence of Chemokine XC receptor 1 (Homo sapiens) (P46094 whole entry): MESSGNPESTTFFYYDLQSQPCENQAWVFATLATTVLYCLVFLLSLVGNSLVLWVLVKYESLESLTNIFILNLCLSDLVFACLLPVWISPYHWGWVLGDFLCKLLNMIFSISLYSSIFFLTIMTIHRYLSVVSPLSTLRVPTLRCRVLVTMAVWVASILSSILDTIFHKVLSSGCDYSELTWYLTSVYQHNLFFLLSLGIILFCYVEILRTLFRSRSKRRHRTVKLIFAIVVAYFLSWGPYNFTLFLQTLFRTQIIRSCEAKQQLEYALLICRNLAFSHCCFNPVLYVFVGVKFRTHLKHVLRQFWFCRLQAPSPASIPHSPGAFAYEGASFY

[13] = system: Mus musculus; assay: Induction of hematopoietic stem cell mobilization in C57BL/6 mouse assessed as induction of movement of HSCs and EPCs into peripheral circulation at 35 mg/kg, sc measured after 2 hrs by flow cytometric analysis relative to control; assay type: functional
[14] = molecular target: C-C chemokine receptor type 1 (Homo sapiens) (UniProt P32246); assay: Antagonist activity at human CCR1 expressed in CHOK1 cells assessed as inhibition of CCL3-induced cAMP accumulation at 10 uM preincubated for 30 mins followed agonist addition measured after 30 to 60 mins; assay type: functional, cell-based; method in brief: as §1
Sequence of C-C chemokine receptor type 1 (Homo sapiens) (P32246 whole entry): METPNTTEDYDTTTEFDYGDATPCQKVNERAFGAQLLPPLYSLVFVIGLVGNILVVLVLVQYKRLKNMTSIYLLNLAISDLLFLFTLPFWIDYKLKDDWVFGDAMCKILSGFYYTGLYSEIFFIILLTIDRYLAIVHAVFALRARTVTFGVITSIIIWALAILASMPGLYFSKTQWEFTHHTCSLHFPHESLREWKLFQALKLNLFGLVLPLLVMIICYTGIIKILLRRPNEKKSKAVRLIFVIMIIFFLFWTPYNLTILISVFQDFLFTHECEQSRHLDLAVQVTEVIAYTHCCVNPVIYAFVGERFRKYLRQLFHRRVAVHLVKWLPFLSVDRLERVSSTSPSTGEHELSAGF

[15] = system: Rattus norvegicus; assay: Toxicity in Sprague-Dawley rat assessed as effect on lung color at 50 mg/kg/day, sc administered for 14 days relative to control; assay type: organism-based; settings: in vivo, 336 h; method in brief: as §2
[16] = Cmax in C57BL/6 mouse at 6 mg/kg, sc measured up to 4 hrs post dose by LC-MS/MS analysis; assay type: ADME, organism-based; design: dose 6 mg/kg, route subcutaneous; settings: in vivo; method in brief: as §4
[17] = molecular target: Muscarinic acetylcholine receptor M2 (Homo sapiens) (UniProt P08172); assay: Displacement of [3H]AF-DX 384 from recombinant human Muscarinic M2 receptor at 10 uM after 60 mins by scintillation counting
Sequence of Muscarinic acetylcholine receptor M2 (Homo sapiens) (P08172 whole entry): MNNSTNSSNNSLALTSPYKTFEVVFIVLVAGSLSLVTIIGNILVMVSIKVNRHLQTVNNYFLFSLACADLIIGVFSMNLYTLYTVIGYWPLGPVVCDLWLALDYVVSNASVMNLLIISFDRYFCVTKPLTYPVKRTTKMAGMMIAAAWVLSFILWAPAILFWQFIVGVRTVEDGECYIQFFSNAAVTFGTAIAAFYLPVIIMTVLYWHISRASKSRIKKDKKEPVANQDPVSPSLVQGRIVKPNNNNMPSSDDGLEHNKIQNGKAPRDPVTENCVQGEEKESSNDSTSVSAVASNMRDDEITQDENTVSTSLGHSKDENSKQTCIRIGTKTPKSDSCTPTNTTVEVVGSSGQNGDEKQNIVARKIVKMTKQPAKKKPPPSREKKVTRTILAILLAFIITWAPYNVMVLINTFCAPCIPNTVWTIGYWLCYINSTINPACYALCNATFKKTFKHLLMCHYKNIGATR

[18] = system: Mus musculus; assay: In vivo induction of WBC mobilization in C57BL/6 mouse at 35 mg/kg, sc measured after 2 hrs; assay type: functional, organism-based; method in brief: as §3
[19] = system: Rattus norvegicus; assay: Toxicity in Sprague-Dawley rat assessed as effect on lung size at 50 mg/kg/day, sc administered for 14 days relative to control; assay type: organism-based; settings: in vivo, 336 h; method in brief: as §2
[20] = system: Rattus norvegicus; assay: Renal toxicity in Sprague-Dawley rat assessed as effect on kidney color at 50 mg/kg/day, sc administered for 14 days relative to control; assay type: organism-based; settings: in vivo, 336 h; method in brief: as §2
[21] = system: Rattus norvegicus; assay: Hepatotoxicity in Sprague-Dawley rat assessed as effect on liver size at 50 mg/kg/day, sc administered for 14 days relative to control; assay type: toxicity, organism-based; settings: in vivo, 336 h; method in brief: as §2
[22] = system: Mus musculus; assay: Therapeutic ratio of MTD for sc dosed C57BL/6 mouse to MED for hematopoietic stem cell mobilization in sc dosed C57BL/6 mouse
Method in brief: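 MTD: C57BL/6 or ICR male mice dosed SC from low to high, n = 3 per group; MTD is the highest dose with zero mortality (0/3). MED: lowest SC dose raising blood CXCR4⁺ cells at 2 h, by flow cytometry, in the escalating-dose study. Ratio calculated as MTD/MED.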

[23] = molecular target: C-X-C chemokine receptor type 3 (Homo sapiens) (UniProt P49682); assay: Antagonist activity at human CXCR3 expressed in CHOK1 cells assessed as inhibition of CXCL11-induced cAMP accumulation at 10 uM preincubated for 30 mins followed agonist addition measured after 30 to 60 mins; assay type: functional, cell-based; method in brief: as §1
Sequence of C-X-C chemokine receptor type 3 (Homo sapiens) (P49682 whole entry): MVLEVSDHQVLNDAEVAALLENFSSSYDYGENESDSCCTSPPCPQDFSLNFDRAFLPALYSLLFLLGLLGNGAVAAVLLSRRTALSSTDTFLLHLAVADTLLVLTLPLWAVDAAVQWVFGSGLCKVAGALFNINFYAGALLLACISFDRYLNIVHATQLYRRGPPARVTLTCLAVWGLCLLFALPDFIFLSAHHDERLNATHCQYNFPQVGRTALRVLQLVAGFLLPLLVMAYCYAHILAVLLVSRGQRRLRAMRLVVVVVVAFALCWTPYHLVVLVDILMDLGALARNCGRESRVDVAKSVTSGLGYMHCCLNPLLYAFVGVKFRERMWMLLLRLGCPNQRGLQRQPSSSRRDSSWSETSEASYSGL

[24] = system: Rattus norvegicus; assay: Renal toxicity in Sprague-Dawley rat assessed as effect on kidney size at 50 mg/kg/day, sc administered for 14 days relative to control; assay type: organism-based; settings: in vivo, 336 h; method in brief: as §2
[25] = Cytotoxicity against human Detroit 551 cells; assay type: cell-based
[26] = system: Mus musculus; assay: In vivo antagonist activity at CXCR4 in C57BL/6 mouse assessed as induction of neutrophils molization at 35 mg/kg, sc measured after 2 hrs relative to untreated control; assay type: functional

Sequence of C-X-C chemokine receptor type 4 (P61073 whole entry): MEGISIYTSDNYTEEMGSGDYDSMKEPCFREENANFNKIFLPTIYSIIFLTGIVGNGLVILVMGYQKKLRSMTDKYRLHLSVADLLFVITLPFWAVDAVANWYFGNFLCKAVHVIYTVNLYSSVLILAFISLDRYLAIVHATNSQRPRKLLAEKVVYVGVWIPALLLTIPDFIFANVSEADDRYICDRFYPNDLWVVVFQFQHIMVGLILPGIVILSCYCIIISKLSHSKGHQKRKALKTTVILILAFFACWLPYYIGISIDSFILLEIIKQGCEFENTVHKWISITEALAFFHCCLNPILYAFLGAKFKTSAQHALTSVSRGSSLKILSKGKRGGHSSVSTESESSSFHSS

Cc1cc(NC2CCN(C(=O)CCNCC(=O)O)CC2)nc(NCc2cn(CCCNCCCNC3CCCCC3)nn2)n1
Efficacy [1]: 73.4% | Activity [2]: Non-Toxic | Activity [3]: Non-Toxic | Activity [4]: 30 - 50% | fold change (FC) [5]: 1.6 | half-life [6]: 30 min | Activity [7]: 30 - 50% | inhibition (INH) [8]: Not Active | Activity [9]: Non-Toxic | Efficacy [10]: 0.5% | Efficacy [11]: 0.5% | Efficacy [12]: -2.8% | fold change (FC) [13]: 7 | Efficacy [14]: -1.2% | Activity [15]: Non-Toxic | Cmax [16]: 16400 ng/mL | inhibition [17]: 70% | Activity [18]: Active | Activity [19]: Non-Toxic | Activity [20]: Non-Toxic | Activity [21]: Non-Toxic | TI [22]: 12.5 | Efficacy [23]: -7.6% | Activity [24]: Non-Toxic | CC50 [25]: > 100 µM | fold change (FC) [26]: 2 - 4

Source: ChEMBL document CHEMBL4024793, “Development of Stem-Cell-Mobilizing Agents Targeting CXCR4 Receptor for Peripheral Blood Stem Cell Transplantation and Beyond” (J Med Chem, 2018)
